Results: ChEMBL document CHEMBL1129933, “Tyrosine kinase inhibitors. 6. Structure-activity relationships among N- and 3-substituted 2,2'-diselenobis(1H-indoles) for inhibition of protein tyrosine kinases and comparative in vitro and in vivo studies against selected sulfur congeners” (J Med Chem, 1997)

Assays:
[1] = biological target: T1, Epidermal growth factor receptor (Homo sapiens, UniProt P00533); assay: Inhibition of epidermal growth factor receptor (EGFr) using ATP substrate
Outline: (§1)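 EGFr came from membrane vesicles shed by human A431 carcinoma cells. Activity was measured as 32P-phosphate transfer from ATP into a TCA-precipitable glutamate/tyrosine (4:1) random copolymer. ATP or peptide polymer substrate was varied. Ki was obtained by nonlinear regression with Cleland's equations, comparing slope and intercept determinations to assign the inhibition type.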

[2] = biological target: T1, Epidermal growth factor receptor; assay: Inhibition of epidermal growth factor receptor (EGFr) using peptide substrate; outline: as §1
[3] = biological target: T1, Epidermal growth factor receptor; assay: Inhibition of epidermal growth factor receptor (EGFr)
[4] = biological target: T2, Platelet-derived growth factor receptor beta (Mus musculus, UniProt P05622); assay: Inhibition of Platelet-derived growth factor receptor beta (PDGFr)
Outline: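 Full-length mouse PDGF-β receptor was overexpressed in baculovirus-infected insect cells and assayed as cell lysates. Read-out was 32P-phosphate transfer from ATP into TCA-precipitable poly(Glu,Tyr) 4:1. IC50 values are means of duplicates from at least two separate experiments.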

[5] = Inhibition of mouse Swiss 3T3 fibroblasts proliferation; assay type: functional, cell-based
Outline: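 Swiss 3T3 mouse fibroblast growth assay. IC50 is the concentration reducing cell growth rate by 50%, as the mean of duplicates from at least two separate experiments.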

[6] = Inhibition of Src tyrosine kinase
Outline: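 v-src protein came from baculovirus-infected insect cells. Kinase activity was measured as 32P incorporation from ATP into TCA-precipitable random Glu/Tyr (4:1) copolymer. IC50 values are means of duplicates from at least two separate experiments.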

[7] = Inhibition of Src tyrosine kinase using ATP substrate
Outline: (§2)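 v-src kinase inhibition kinetics were run with either ATP or the Glu/Tyr peptide polymer substrate varied. Ki (µM) was obtained by nonlinear regression using Cleland's equations. Inhibition type was assigned by comparing Ki values from slope and intercept determinations.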

[8] = Inhibition of Src tyrosine kinase using peptide substrate; outline: as §2
A-431 [9] = assay: In vivo activity against human A431 epidermoid xenograft, net cell kill at 0.5 mg/kg/day administered subcutaneously for 1-27 days; assay type: functional; details: route subcutaneous
Outline: (§3)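 Nude mice (NCr nu/nu), 18-22 g, randomized, implanted sc in the right axilla with serially passaged A431 tumor fragments on day 0. Dosing was by ip bolus or continuous sc Alzet miniosmotic pump infusion, by average cage weight. Vehicle was distilled H2O or 10% DMA in 50 mM lactic acid buffer, pH 4.0, depending on compound. Net cell kill = net log reduction in tumor burden between first and last treatments.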

A-431 [10] = assay: In vivo activity against human A431 epidermoid xenograft, net cell kill at 0.5 mg/kg/day administered subcutaneously for 9-15 days; assay type: functional; details: route subcutaneous; outline: as §3
C6 [11] = assay: In vivo activity against C6 glioma xenograft, net cell kill at 1.8 mg/kg administered intraperitoneally for 9 days; assay type: functional; details: route intraperitoneal
Outline: (§4)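 […] C6 glioma xenograft, serially passaged in NCr nu/nu nude mice, implanted sc as tumor fragments in the right axilla on day 0. Mice weighed 18-22 g and were randomized. Dosing was ip bolus on a d1-9 daily schedule in 10% DMA in 50 mM lactic acid buffer, pH 4.0, by average cage weight. Weight change is the maximum treatment-related weight loss in the growth delay assay.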

A-431 [12] = assay: In vivo activity against human A431 epidermoid xenograft, weight change after 0.5 mg/kg/day sc dose for 9-15 days; assay type: functional; details: route subcutaneous
Outline: (§5)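 Nude mice (NCr nu/nu, 18-22 g) bearing sc A431 fragments in the right axilla (day 0) received continuous sc infusion from an Alzet miniosmotic pump implanted under ketamine-xylazine. Pumps were removed or replaced under lidocaine-epinephrine for longer therapy, in 7-day and 27-day studies. Daily dose was the maximum deliverable without significant precipitation. Weight change was taken as the maximum treatment-related loss.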

C6 [13] = assay: In vivo activity against C6 glioma xenograft, weight change after 1.8 mg/kg ip dose for 9 days; assay type: functional; details: route intraperitoneal; outline: as §4
[14] = biological target: T2, Platelet-derived growth factor receptor beta; assay: Inhibition of platelet-derived growth factor receptor (PDGFr) autophosphorylation; assay type: functional
Outline: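 Swiss 3T3 fibroblasts were treated 2 h with a range of compound concentrations, then stimulated 5 min with growth factor. Receptor tyrosine phosphorylation was assessed by cell extraction and western blotting.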

[15] = biological target: Fibroblast growth factor receptor (Mus musculus, UniProt P21803+Q03142+P16092+Q61851); assay: Inhibition of fibroblast growth factor (bFGF)-mediated autophosphorylation of FGF-R in Swiss 3T3 mouse fibroblasts; assay type: functional
Outline: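 Swiss 3T3 fibroblasts were treated 2 h with a range of compound concentrations, then stimulated for 5 min with growth factor (bFGF). Receptor tyrosine phosphorylation was read by extraction and western blotting.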

[16] = Inhibition of DNA synthesis; assay type: functional
Outline: (§6)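 Log-phase cells were drug-treated for 2 h, then exposed for 2 h to 1 µM [methyl-3H]thymidine (DNA), [5-3H]uridine (RNA) or (S)-[4,5-3H]leucine (protein), each at 1 µCi/nmol. Cells were trypsinized into ice-cold 15% TCA, and precipitates were collected on glass-fibre filters, washed, and counted by scintillation.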

[17] = Inhibition of RNA synthesis; assay type: functional; outline: as §6
[18] = Inhibition of protein synthesis; assay type: functional; outline: as §6
[19] = biological target: Epidermal growth factor receptor (Mus musculus) (UniProt Q01279); assay: Inhibition of epidermal growth factor receptor (EGFr) autophosphorylation
C6 [20] = assay: In vivo activity against C6 glioma xenograft, tumor growth delay (T-C, days) at 1.8 mg/kg ip dose for 9 days; details: route intraperitoneal
A-431 [21] = assay: In vivo activity against human A431 epidermoid xenograft, tumor growth delay (T-C) at 0.5 mg/kg/day administered subcutaneously for 9-15 days; details: route subcutaneous
A-431 [22] = assay: In vivo activity against human A431 epidermoid xenograft, tumor growth delay (T-C, days) at 0.5 mg/kg/day administered subcutaneously for 1-27 days; details: route subcutaneous
A-431 [23] = assay: In vivo activity against human A431 epidermoid xenograft, weight change after 0.5 mg/kg/day sc dose for 1-27 days; assay type: functional, organism-based; outline: as §5

T1 sequence (P00533 whole entry): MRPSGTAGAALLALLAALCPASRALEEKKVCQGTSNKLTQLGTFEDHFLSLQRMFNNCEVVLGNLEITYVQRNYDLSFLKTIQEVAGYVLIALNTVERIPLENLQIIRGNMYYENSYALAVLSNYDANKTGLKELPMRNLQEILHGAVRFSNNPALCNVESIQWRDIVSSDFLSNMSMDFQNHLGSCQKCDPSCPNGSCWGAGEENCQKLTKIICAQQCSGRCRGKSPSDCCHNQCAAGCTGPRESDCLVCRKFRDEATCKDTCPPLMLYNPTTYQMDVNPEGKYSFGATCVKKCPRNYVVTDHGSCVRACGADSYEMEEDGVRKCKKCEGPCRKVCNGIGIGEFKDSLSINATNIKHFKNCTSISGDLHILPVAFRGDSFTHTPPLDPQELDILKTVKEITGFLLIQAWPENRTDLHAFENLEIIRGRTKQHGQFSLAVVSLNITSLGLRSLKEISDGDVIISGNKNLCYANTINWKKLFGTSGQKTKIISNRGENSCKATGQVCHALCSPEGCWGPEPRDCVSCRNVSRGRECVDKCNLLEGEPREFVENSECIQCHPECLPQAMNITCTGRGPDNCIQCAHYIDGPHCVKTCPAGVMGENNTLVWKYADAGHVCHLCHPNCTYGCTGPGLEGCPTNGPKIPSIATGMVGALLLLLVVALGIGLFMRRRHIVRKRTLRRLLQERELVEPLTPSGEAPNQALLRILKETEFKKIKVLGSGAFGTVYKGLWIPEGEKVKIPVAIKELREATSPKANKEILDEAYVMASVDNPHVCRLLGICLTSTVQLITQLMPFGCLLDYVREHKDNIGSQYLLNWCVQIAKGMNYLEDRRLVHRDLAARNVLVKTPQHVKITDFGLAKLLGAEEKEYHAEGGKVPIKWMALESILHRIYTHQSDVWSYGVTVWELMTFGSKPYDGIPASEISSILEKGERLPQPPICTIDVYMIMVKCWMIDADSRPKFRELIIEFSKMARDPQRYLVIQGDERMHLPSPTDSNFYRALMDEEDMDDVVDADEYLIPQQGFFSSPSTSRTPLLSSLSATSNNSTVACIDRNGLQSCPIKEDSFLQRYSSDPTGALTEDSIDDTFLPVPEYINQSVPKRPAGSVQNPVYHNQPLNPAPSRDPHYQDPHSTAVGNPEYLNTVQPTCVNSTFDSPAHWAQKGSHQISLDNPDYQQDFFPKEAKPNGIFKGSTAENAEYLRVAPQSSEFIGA
T2 sequence (P05622 whole entry): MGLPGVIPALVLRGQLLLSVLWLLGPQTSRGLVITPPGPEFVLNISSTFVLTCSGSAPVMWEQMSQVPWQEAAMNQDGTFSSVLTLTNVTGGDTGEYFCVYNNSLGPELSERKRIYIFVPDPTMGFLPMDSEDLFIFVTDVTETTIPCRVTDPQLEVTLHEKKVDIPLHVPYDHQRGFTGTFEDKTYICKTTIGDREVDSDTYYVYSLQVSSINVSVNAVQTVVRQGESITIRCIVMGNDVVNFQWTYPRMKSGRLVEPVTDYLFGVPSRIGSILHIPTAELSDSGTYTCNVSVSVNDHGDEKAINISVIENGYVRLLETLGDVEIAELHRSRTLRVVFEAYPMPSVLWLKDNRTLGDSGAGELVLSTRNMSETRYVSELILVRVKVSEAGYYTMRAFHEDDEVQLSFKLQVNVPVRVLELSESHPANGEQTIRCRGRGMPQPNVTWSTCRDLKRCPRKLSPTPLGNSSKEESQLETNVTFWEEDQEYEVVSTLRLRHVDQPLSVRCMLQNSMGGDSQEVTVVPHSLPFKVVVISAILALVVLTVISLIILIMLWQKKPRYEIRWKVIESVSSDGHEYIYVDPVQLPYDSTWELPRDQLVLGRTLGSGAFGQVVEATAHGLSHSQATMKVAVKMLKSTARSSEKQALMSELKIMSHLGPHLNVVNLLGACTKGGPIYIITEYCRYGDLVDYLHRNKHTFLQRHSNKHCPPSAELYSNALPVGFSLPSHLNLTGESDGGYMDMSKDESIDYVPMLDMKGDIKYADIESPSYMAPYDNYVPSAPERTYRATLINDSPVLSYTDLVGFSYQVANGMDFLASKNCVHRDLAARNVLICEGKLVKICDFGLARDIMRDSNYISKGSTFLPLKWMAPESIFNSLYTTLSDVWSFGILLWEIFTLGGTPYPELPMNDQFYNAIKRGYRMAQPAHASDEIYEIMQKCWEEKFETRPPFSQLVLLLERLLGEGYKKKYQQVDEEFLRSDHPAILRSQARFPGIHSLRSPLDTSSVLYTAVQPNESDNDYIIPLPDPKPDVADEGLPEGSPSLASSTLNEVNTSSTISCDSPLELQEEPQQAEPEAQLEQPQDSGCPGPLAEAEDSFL
Chain of Epidermal growth factor receptor (Mus musculus) (Q01279 whole entry, looked up): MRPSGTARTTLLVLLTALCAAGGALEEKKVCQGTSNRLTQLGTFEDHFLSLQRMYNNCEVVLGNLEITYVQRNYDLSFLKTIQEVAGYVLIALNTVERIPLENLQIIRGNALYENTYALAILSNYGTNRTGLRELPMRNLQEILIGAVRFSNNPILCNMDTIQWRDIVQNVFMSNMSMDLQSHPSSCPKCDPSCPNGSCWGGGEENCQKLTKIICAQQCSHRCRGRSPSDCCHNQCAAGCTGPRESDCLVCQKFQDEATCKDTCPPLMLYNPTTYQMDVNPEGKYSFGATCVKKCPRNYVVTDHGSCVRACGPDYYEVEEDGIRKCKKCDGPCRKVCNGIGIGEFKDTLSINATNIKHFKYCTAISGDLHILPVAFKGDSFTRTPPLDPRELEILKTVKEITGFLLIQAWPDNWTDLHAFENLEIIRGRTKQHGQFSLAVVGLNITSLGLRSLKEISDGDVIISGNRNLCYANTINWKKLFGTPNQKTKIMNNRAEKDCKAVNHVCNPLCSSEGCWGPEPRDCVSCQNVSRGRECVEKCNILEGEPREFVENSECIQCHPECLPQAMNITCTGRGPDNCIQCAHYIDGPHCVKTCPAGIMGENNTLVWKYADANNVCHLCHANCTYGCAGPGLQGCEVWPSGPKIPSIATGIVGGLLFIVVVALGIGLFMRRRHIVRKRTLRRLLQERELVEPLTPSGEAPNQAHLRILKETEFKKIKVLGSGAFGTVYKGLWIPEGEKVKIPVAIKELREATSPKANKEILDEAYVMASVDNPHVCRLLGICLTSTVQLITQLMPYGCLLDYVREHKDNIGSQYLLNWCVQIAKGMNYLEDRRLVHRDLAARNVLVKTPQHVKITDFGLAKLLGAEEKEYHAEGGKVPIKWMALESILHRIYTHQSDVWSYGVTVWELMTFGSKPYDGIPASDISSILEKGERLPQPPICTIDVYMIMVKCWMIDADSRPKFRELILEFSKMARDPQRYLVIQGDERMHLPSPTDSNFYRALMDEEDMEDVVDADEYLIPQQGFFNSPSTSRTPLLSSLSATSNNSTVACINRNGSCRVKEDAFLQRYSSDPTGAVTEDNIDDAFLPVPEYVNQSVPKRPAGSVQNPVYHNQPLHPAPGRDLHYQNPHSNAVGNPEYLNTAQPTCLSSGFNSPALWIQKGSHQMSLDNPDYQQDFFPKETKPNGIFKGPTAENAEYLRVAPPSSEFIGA

| SMILES | IC50 [3] [µM] | IC50 [4] [µM] | IC50 ([5]; Mus musculus) [µM] | IC50 [6] [µM] | also measured |
| --- | --- | --- | --- | --- | --- |
| CNC(=O)c1c([Se][Se]c2c(C(=O)NC)c3ccccc3n2C)n(C)c2ccccc12 | 6.1 | 4.7 | 5.5 | 0.4 | Ki [1]: 3.1 µM; Ki [2]: 3.9 µM; Ki [7]: 0.8 µM; Ki [8]: 0.6 µM |
| N[C@H](Cc1c([Se][Se]c2[nH]c3ccccc3c2C[C@H](N)C(=O)NCc2ccccc2)[nH]c2ccccc12)C(=O)NCc1ccccc1 (stereo in doubt; 33) [listing 1 of 2 here] | 0.9 | 14.1 | 0.54 | 2 | Net cell kill (A-431 [9]): -0.4 log10; Net cell kill (A-431 [10]): -0.2 log10; Net cell kill (C6 [11]): -0.2 log10; Weight change (A-431 [12]): -0.2 g; Weight change (C6 [13]): -0.9 g; IC50 [14]: 0.57 µM; IC50 [15]: 0.2 µM; IC50 [16]: 0.18 µM; IC50 [17]: 0.35 µM; IC50 [18]: 0.17 µM; IC50 [19]: 4.2 µM; T-C (C6 [20]): 2 days; T-C (A-431 [21]): 2.2 days; T-C (A-431 [22]): 10.8 days |
| CCN(CC)CCn1c([Se][Se]c2c(C(=O)NC)c3ccccc3n2CCN(CC)CC)c(C(=O)NC)c2ccccc21 |  | 50 |  | 1.7 |  |
| N[C@H](Cc1c([Se][Se]c2[nH]c3ccccc3c2C[C@H](N)C(=O)NCc2ccccc2)[nH]c2ccccc12)C(=O)NCc1ccccc1 (stereo in doubt; 34) | 1.3 | 25.5 |  | 3.8 | Ki [1]: 2.7 µM; Ki [2]: 5.6 µM; IC50 [5]: 0.6 µM |
| Cn1c([Se][Se]c2c(C(=O)OC(C)(C)C)c3ccccc3n2C)c(C(=O)OC(C)(C)C)c2ccccc21 | > 100 | > 31 |  | 1.5 |  |
| O=C(NCc1ccccc1)[C@H](Cc1c([Se]c2[nH]c3ccccc3c2C[C@@H](NC(=O)C(F)(F)F)C(=O)NCc2ccccc2)[nH]c2ccccc12)NC(=O)C(F)(F)F | > 50 | > 50 |  | > 50 |  |
| CCN(CC)CCNC(=O)c1c([Se][Se]c2[nH]c3ccccc3c2C(=O)NCCN(CC)CC)[nH]c2ccccc12 |  | 12.8 | 8 | 3.6 |  |
| CNC(=O)c1c(SSc2c(C(=O)NC)c3ccccc3n2C)n(C)c2ccccc12 | 6.9 | 28.1 |  | 6.7 | Ki [1]: 2.3 µM; Ki [2]: 3.9 µM; Ki [7]: 8 µM; Ki [8]: 1.4 µM |
| Cn1c([Se][Se]c2c(C(=O)O)c3ccccc3n2C)c(C(=O)O)c2ccccc21 |  | 17.4 | 8 | 2.4 |  |
| N[C@H](Cc1c([Se][Se]c2[nH]c3ccccc3c2C[C@H](N)C(=O)NCc2ccccc2)[nH]c2ccccc12)C(=O)NCc1ccccc1 (stereo in doubt; 33) [listing 2 of 2 here] |  |  |  |  | Weight change (A-431 [23]): Weight gain |
| CCN(CC)CCNC(=O)c1c([Se][Se]c2c(C(=O)NCCN(CC)CC)c3ccccc3n2C)n(C)c2ccccc12 |  | 3.4 | 19.5 | 1.8 |  |
| CNC(=O)c1c([Se][Se]c2[nH]c3ccccc3c2C(=O)NC)[nH]c2ccccc12 |  | 8 | 1 | 2.8 |  |
| O=C(NCc1ccccc1)[C@H](Cc1c([Se][Se]c2[nH]c3ccccc3c2C[C@@H](NC(=O)C(F)(F)F)C(=O)NCc2ccccc2)[nH]c2ccccc12)NC(=O)C(F)(F)F | 7 | > 50 |  | 6.2 |  |
